{
  "source": "paper PMC3288537",
  "about": "(ACS Chemical Biology, 2011)",
  "key": {"STEP": {"biological_target": "T1, STEP (Homo sapiens, UniProt P54829)", "T1 sequence (P54829 1-565)": "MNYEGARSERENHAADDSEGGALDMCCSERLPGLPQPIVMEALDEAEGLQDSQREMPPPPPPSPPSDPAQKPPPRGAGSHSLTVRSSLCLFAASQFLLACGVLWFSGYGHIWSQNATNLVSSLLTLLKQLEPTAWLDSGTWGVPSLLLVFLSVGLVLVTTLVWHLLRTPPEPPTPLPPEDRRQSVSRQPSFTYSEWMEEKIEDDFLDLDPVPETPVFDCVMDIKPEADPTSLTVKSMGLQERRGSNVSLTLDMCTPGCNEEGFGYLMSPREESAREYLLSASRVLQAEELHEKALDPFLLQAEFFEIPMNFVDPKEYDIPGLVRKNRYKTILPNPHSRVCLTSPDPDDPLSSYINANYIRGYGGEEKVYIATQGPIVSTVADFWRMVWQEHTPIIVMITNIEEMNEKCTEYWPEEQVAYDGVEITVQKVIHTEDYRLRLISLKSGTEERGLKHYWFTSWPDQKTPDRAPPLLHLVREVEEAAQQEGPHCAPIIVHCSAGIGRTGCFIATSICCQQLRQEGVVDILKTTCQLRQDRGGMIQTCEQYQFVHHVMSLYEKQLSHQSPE", "test": "Dose-response OMFP phosphatase assay, STEP", "assay_type": "biochemical", "conditions": "read-out: IC50 STEP; OMFP substrate"}, "PTP1B": {"biological_target": "T2, PTP1B (Homo sapiens, UniProt P18031)", "T2 sequence (P18031 1-435)": "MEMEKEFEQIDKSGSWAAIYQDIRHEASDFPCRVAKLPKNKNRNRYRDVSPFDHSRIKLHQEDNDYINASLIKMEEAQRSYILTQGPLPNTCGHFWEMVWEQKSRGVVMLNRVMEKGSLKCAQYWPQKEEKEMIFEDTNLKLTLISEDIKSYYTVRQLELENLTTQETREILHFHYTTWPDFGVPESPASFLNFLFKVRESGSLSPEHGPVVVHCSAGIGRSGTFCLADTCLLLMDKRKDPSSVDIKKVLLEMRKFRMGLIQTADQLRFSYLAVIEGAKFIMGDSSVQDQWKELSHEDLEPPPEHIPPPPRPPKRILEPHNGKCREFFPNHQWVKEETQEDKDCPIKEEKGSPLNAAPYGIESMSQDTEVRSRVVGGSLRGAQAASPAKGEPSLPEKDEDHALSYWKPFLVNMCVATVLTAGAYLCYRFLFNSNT", "test": "Dose-response OMFP phosphatase assay, PTP1B", "assay_type": "biochemical", "conditions": "read-out: IC50 PTP1B; OMFP substrate"}, "LYP": {"biological_target": "T3, LYP (Homo sapiens, UniProt Q9Y2R2)", "T3 sequence (Q9Y2R2 1-807)": "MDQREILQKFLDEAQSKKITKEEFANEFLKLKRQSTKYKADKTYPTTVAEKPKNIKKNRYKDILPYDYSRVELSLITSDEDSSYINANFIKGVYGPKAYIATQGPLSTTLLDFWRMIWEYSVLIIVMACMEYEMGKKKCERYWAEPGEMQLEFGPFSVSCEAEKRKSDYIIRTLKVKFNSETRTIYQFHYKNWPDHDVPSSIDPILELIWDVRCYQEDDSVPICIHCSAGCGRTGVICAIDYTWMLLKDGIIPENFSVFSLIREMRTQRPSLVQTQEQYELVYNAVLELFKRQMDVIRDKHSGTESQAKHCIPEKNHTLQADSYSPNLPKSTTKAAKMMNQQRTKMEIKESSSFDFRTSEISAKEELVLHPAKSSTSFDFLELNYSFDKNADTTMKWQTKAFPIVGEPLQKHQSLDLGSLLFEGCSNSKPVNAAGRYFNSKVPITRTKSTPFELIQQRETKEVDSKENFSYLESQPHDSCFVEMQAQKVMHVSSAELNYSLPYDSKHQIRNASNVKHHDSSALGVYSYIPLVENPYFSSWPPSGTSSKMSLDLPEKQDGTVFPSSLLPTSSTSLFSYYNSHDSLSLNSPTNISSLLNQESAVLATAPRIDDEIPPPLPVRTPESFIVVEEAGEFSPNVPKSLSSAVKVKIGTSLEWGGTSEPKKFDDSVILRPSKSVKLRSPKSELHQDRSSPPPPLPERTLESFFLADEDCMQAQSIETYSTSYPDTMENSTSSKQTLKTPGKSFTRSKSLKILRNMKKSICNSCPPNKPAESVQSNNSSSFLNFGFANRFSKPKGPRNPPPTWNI", "test": "Dose-response OMFP phosphatase assay, LYP", "assay_type": "biochemical", "conditions": "read-out: IC50 LYP; OMFP substrate"}, "HePTP H237A mutant": {"biological_target": "T4, HePTP H237A mutant (Homo sapiens, UniProt P35236, H258A)", "T4 sequence (P35236 22-360 H258A limits assumed)": "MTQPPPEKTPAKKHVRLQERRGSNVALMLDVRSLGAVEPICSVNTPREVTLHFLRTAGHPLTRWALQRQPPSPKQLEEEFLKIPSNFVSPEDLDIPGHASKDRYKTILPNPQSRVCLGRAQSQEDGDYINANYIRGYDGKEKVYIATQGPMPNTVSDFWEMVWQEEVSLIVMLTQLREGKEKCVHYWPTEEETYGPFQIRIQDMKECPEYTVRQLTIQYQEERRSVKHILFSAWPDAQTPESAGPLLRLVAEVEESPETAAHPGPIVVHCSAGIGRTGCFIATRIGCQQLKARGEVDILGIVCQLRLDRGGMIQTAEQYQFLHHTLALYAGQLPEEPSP", "test": "Dose-response OMFP phosphatase assay, HePTP H237A mutant", "assay_type": "biochemical", "conditions": "read-out: IC50 HePTP H237A"}, "[1]": {"tested_on": "ERK1/2 and p38 phosphorylation in Jurkat TAg T cells", "test": "Immunoblot of pERK1/2, pp38 and pMEK in TCR-stimulated Jurkat TAg T cells", "assay_type": "cell-based, human", "how_it_was_run": "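Jurkat TAg T cells preincubated with test compound or DMSO (0.2% in time course) for 45 min at 37°C, then stimulated with OKT3 at 500 ng mL-1 for 5 min. Cells lysed at once, or washed and held in fresh RPMI 1640 for set times. Immunoblotted for phospho-ERK1/2, p38 and MEK; bands normalised to total protein (time course also to GAPDH). Mean ± SEM; Student's t-test; 3–4 independent experiments.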"}, "[2]": {"tested_on": "ERK1/2 and p38 phosphorylation in splenocytes", "test": "Immunoblot of phosphorylation levels in spleen of mice injected i.p.", "assay_type": "in vivo, C57B6 mice", "conditions": "mouse spleen, doses and time points used", "how_it_was_run": "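C57B6 mice given test compound i.p. at 3 or 5 mg kg-1, or vehicle; spleens taken 3 h or 6 h later (3 mice per dose and time). Spleen sonicated in Tris pH 7.4 buffer with phosphatase and protease inhibitors; 800 × g supernatant used. Blotted for pS473-AKT, pS23-HePTP, pERK1/2 and pp38, normalised to total protein then GAPDH. ANOVA/Tukey or t-test.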"}, "[3]": {"conditions": "4 μM preincubation, before TCR stimulation, stimulated DMSO = 100%"}, "[4]": {"conditions": "4 μM, OKT3 stimulation, DMSO = 100%"}, "[5]": {"conditions": "4 μM, up to 2 h after TCR stimulation"}, "[6]": {"conditions": "40 μM, 45 min preincubation, OKT3 5 min, vs DMSO"}},
  "data": [
    {"smiles": "O=C(O)c1ccccc1-c1ccc(/C=c2\\sc3nc4cc(Br)cnc4n3c2=O)o1", "note": "[Compound 1]", "values": [
      {"measurement": "IC50", "setting": "STEP", "result": 6300, "unit": "nM"},
      {"measurement": "IC50", "setting": "PTP1B", "result": 1700, "unit": "nM"},
      {"measurement": "IC50", "setting": "LYP", "result": 1900, "unit": "nM"},
      {"measurement": "IC50", "setting": "HePTP H237A mutant", "result": 2800, "unit": "nM"},
      {"measurement": "basal pERK1/2 phosphorylation level", "setting": "[1]; [3]", "result": "22.0 ± 2.5", "unit": "%"},
      {"measurement": "basal pp38 phosphorylation level", "setting": "[1]; [3]", "result": "55.0 ± 5.8", "unit": "%"},
      {"measurement": "pERK1/2 level after TCR stimulation", "setting": "[1]; [4]", "result": "134.3 ± 4.9", "unit": "%"},
      {"measurement": "pp38 level after TCR stimulation", "setting": "[1]; [4]", "result": "125.5 ± 4.0", "unit": "%"},
      {"measurement": "time course of pERK1/2 levels after stimulation", "setting": "[1]; [5]", "result": "remained constant up to 1 h after stimulation"},
      {"measurement": "time course of pp38 levels after stimulation", "setting": "[1]; [5]", "result": "remained unchanged"},
      {"measurement": "pERK1/2 levels", "setting": "[1]; [6]", "result": "augmented"},
      {"measurement": "pMEK levels (activation of MEK)", "setting": "[1]; [6]", "result": "unchanged"},
      {"measurement": "pp38 levels", "setting": "[1]; [6]", "result": "augmented"},
      {"measurement": "pMEK levels in dose-response", "setting": "[1]; concentrations as high as 40 μM", "result": "not affected"},
      {"measurement": "AKT phosphorylation levels", "setting": "[2]", "result": "no change"},
      {"measurement": "phospho-HePTP (pS23) levels", "setting": "[2]", "result": "No changes"}
    ]}
  ]
}
